Assay outcomes as filed in PubChem.
F508del corr: CFTR F508del correction in bronchial cells. CFBE cells, YFP halide quenching; stimulated with forskolin plus potentiator P3; % fluorescence drop versus neutral controls. activity (quench increase), % at 7.58 µM. actives 0.36% (n = 350,000);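 active means mean added fluorescence quench of at least 8% versus neutral control, with both replicates also reaching 8%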;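 further: cells transiently co-express mutant CFTR-F508del with the halide-sensitive YFP; corrector assay measuring rescue of mutant channel to the surface after 24 h compound exposure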
S100A4 inh HTS: S100A4-myosin IIA interaction inhibition. S100A4/TAMRA-MyoIIA peptide fluorescence polarization. inhibition, % at 10.7 µM. P26447. actives 0.14% (n = 360,000);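 active means mean inhibition of at least 70% across replicates, with every replicate also reaching that level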
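incubation = readout 5 min after mixing, signal stable up to 60 min | system = S100A4 monomer protein | buffer or medium = HEPES pH 7.2 with CaCl2, KCl, NaCl, DTT, Triton | benchmarks = neutral control DMSO, positive control TFP | also added = fluorescent myosin IIA peptide, 5 nM | compound dosing = one concentration per compound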
Env fusion inh: inhibitors of HIV Env-mediated cell fusion; actives 1.1% (n = 360,000); HeLa-JRFL Env/CEM21 cell fusion, luciferase; inhibition, % at 12.3 µM;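 active means mean replicate inhibition score of at least 50 and every replicate individually at or above 50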;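 further: 0% = plate neutral controls and 100% = maraviroc near 300 nM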
E-sel inducer: induces E-selectin expression in human endothelial cells; P16581; HUVEC E-selectin immunofluorescence imaging; normalized: neutral wells 0, TNF-alpha wells 100; activation, % at 7.58 µM; actives 0.37% (n = 260,000);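 active means mean E-selectin-positive cell signal at least 10% of the positive control, reached in at least 60% of replicates, without over 20% cell loss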
Target sequence (P16581 whole entry, looked up): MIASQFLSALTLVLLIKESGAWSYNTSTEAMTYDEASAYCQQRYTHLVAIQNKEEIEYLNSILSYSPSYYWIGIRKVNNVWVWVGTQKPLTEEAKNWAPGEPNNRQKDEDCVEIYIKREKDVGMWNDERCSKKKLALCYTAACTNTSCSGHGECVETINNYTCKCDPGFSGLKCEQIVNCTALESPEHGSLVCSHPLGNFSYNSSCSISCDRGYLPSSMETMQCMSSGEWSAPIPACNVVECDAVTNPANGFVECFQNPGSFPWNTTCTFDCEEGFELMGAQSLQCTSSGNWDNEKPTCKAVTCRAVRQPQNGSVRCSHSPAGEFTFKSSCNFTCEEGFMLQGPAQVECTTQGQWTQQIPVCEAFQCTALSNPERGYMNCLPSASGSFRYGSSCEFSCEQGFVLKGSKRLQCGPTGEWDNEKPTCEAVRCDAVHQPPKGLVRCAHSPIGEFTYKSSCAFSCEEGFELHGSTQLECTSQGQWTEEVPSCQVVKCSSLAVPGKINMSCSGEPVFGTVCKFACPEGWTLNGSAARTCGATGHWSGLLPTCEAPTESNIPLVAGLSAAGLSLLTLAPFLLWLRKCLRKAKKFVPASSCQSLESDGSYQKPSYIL
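assay system = HUVEC, human umbilical vein endothelial cells | input = 3,000 HUVEC seeded per well | medium = EGM-2 growth medium on 0.1% gelatin-coated wells | dosing = one compound dose added by pin transfer | signal = immunofluorescence imaging | read-out basis = % PE-positive cells | control set = TNF-alpha, DMSO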
FGF22 binding-1: shifts melting point of recombinant human FGF22; Q9HCT0; recombinant FGF22 thermal shift, SYPRO orange fluorescence; percent of sucrose octasulfate shift, DMSO zero; activity (Tm shift, normalised), % at 9.99 µM; actives 1.5% (n = 340,000); AID 651658;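 active means mean Tm shift, scaled 0 neutral to 100 positive control, at about 1.3% or above, every replicate too, limit read from the data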
FGF22 binding-2: binds human FGF22 shifting its melting temperature; shares compounds with FGF22 binding-1; recombinant FGF22 thermal shift, SYPRO orange fluorescence; thermal shift activity, °C (ΔTm) at 38 µM; actives 2% (n = 1,000); AID 720646;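 active means fitted rise in melting shift crosses a set limit at or below the top valid dose tested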
SYPRO no-protein: shows thermal shift signal without protein, FGF22 counter-screen | shares compounds with FGF22 binding-1 | compound-only SYPRO orange thermal shift counter-screen, no protein | AC50, µM (titrated, usually from 38 µM) | actives 2% (n = 1,000);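 active means rising signal whose fitted curve reaches the 0.54 level within the top valid dose, showing a melting point, actives reach about 13 µM in these data; inactive means the rest, including activity in the opposite direction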; further: value is where the raw curve crosses a fixed level and not half-maximal
Active calls of the source: *; ! = not confirmed by another sample; [ ] = another dose, or the depositor's remark. Hits are enriched below; roughly 2.7% of the tested compounds scored in any of these assays.

What do the screens show for `CCCCn1cnc2c(SCc3cccc(F)c3)nc(N)nc21`?
F508del corr: 1.4; S100A4 inh HTS: -1.1; Env fusion inh: 0.6; E-sel inducer: -0.4; FGF22 binding-1: 23.1*; FGF22 binding-2: 0.048; SYPRO no-protein: inactive

How did O=C(C[C@@H]1CC[C@H](NC(=O)Nc2ccccc2F)[C@@H](CO)O1)NCc1ccc(F)cc1 do in these assays?
F508del corr: -1.8; S100A4 inh HTS: 2.0; E-sel inducer: -0.7

Results for O=C(c1ccc(Cl)c(S(=O)(=O)N2CCCCCC2)c1)N1CCCCC1 ?
F508del corr: -0.8; S100A4 inh HTS: -4.0; Env fusion inh: -3.2; FGF22 binding-1: -0.2

What do the screens show for `C=CCC1c2cccc(C(=O)O)c2C(=O)N1c1cccc(OC)c1` (stereo not given)?
F508del corr: 0.2; S100A4 inh HTS: -2.0; Env fusion inh: -6.2; E-sel inducer: 1.4; FGF22 binding-1: 17.5*; FGF22 binding-2: 0.134; SYPRO no-protein: inactive

How did Cc1ccccc1C(=O)NCC(=O)OC(C)C(=O)Nc1cccc(S(=O)(=O)N2CCOCC2)c1 (stereo not given) do in these assays?
F508del corr: 1.0; S100A4 inh HTS: 2.0; Env fusion inh: -0.2; E-sel inducer: 1.2; FGF22 binding-1: 1.5*; FGF22 binding-2: 0.088; SYPRO no-protein: inactive

How did CO[C@@H]1CN(C)C(=O)c2cc(NC(=O)C3CCC3)ccc2OC[C@H](C)N(Cc2nccs2)C[C@@H]1C do in these assays?
F508del corr: 0.4; S100A4 inh HTS: 13.2; E-sel inducer: -0.1; FGF22 binding-1: -0.3

Results for CC(C)Oc1ccc(C(=O)NC2CCN(Cc3ccccc3)CC2)cc1 ?
F508del corr: -1.6; S100A4 inh HTS: -7.3; Env fusion inh: -7.7; E-sel inducer: 0.1; FGF22 binding-1: 6.6*; FGF22 binding-2: 0.047; SYPRO no-protein: inactive

What do the screens show for `O=C(c1ccc(F)cc1)N1CC(=O)N2[C@H](C1)[C@H](c1ccc(C#CC3CCCC3)cc1)[C@@H]2CO`?
F508del corr: 1.9; S100A4 inh HTS: 11.2; E-sel inducer: -0.6

Results for C[C@H](CO)N1C[C@H](C)[C@@H](CN(C)CC2CC2)Oc2ccc(NS(=O)(=O)c3cccs3)cc2C1=O ?
F508del corr: -3.3; S100A4 inh HTS: 8.5; Env fusion inh: -11.4[16.7 µM]; E-sel inducer: 0.2; FGF22 binding-1: 5.2*; FGF22 binding-2: 0.096[42 µM]; SYPRO no-protein: inactive

What do the screens show for `CNS(=O)(=O)c1cccc(C(=O)NCC(c2cccs2)N(C)C)c1` (stereo not given)?
Env fusion inh: -42.6

Results for Cn1ncc2c(Nc3ccc(Cl)c(Cl)c3)ncnc21 ?
F508del corr: 0.5; S100A4 inh HTS: -0.9; Env fusion inh: -6.5; FGF22 binding-1: 9.1*; FGF22 binding-2: 0.147; SYPRO no-protein: inactive

What do the screens show for `CNC(=O)C[C@@H]1CC[C@@H]2[C@H](COc3ccc(NC(=O)c4cccc(F)c4)cc3C(=O)N2C)O1`?
F508del corr: -1.9; S100A4 inh HTS: 17.9; Env fusion inh: -7.1[16.7 µM]; E-sel inducer: 0.0; FGF22 binding-1: 15.9*!; FGF22 binding-2: 0; SYPRO no-protein: inactive

How did Oc1c(CN2CCOCC2)cc(CN2CCOCC2)c(O)c1O do in these assays?
F508del corr: 1.0; S100A4 inh HTS: 0.8; E-sel inducer: 0.0; FGF22 binding-1: 1.4*; FGF22 binding-2: 0.096; SYPRO no-protein: inactive

Results for COc1cccc(NC(=O)N(C)C[C@H]2Oc3cc(-c4ccccc4F)ccc3S(=O)(=O)N([C@H](C)CO)C[C@H]2C)c1 ?
F508del corr: -1.4; S100A4 inh HTS: -7.4; Env fusion inh: -15.6[16.7 µM]; FGF22 binding-1: 2.3*; FGF22 binding-2: 0.137; SYPRO no-protein: 11.5µM*
